Converted amounts (≈) assume the structure as drawn.
Tests used:
[1] = tested on: Staphylococcus aureus; assay: Antibacterial activity against methicillin resistant Staphylococcus aureus clinical isolate 4 incubated for 7 to 14 days by microdilution resazurin assay
[2] = tested on: Staphylococcus aureus; assay: Antibacterial activity against methicillin resistant Staphylococcus aureus clinical isolate 1 incubated […] by microdilution resazurin assay; type: functional
[3] = tested on: Staphylococcus aureus; assay: Antibacterial activity against Staphylococcus aureus ATCC 25923 incubated […] by microdilution resazurin assay; type: functional
[4] = tested on: Staphylococcus aureus; assay: Antibacterial activity against methicillin resistant Staphylococcus aureus clinical isolate 9 incubated […] by microdilution resazurin assay; type: functional
[5] = tested on: Staphylococcus aureus; assay: Antibacterial activity against methicillin resistant Staphylococcus aureus clinical isolate 10 incubated […] by microdilution resazurin assay; type: functional
[6] = tested on: Staphylococcus aureus; assay: Antibacterial activity against methicillin resistant Staphylococcus aureus clinical isolate 6 incubated […] by microdilution resazurin assay; type: functional
[7] = tested on: Staphylococcus aureus; assay: Antibacterial activity against methicillin resistant Staphylococcus aureus clinical isolate 3 incubated for 7 to 14 days by microdilution resazurin assay
[8] = Cytotoxicity against human WS1 cells by resazurin reduction assay; type: cell-based
How it was run: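 WS1 human fibroblast line; resazurin reduction test, slightly modified from an earlier method. Etoposide served as positive control.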

[9] = tested on: Staphylococcus aureus; assay: Antibacterial activity against methicillin resistant Staphylococcus aureus clinical isolate 7 incubated […] by microdilution resazurin assay; type: functional
[10] = tested on: Staphylococcus aureus; assay: Antibacterial activity against methicillin resistant Staphylococcus aureus clinical isolate 2 incubated […] by microdilution resazurin assay; type: functional
[11] = tested on: Staphylococcus aureus; assay: Antibacterial activity against methicillin resistant Staphylococcus aureus clinical isolate 5 incubated […] by microdilution resazurin assay; type: functional
[12] = tested on: Staphylococcus aureus; assay: Antibacterial activity against methicillin resistant Staphylococcus aureus clinical isolate 8 incubated […] by microdilution resazurin assay; type: functional
[13] = Staphylococcus aureus, isolate 1, read-out: MIC
[14] = Staphylococcus aureus, ATCC 25923, read-out: MIC
[15] = Staphylococcus aureus, isolate 9, read-out: MIC
[16] = Staphylococcus aureus, isolate 10, read-out: MIC
[17] = Staphylococcus aureus, isolate 6, read-out: MIC
[18] = Staphylococcus aureus, isolate 7, read-out: MIC
[19] = Staphylococcus aureus, isolate 2, read-out: MIC
[20] = Staphylococcus aureus, isolate 5, read-out: MIC
[21] = Staphylococcus aureus, isolate 8, read-out: MIC

## COc1ccc(CCC(=O)c2c(O)c(C/C=C/c3ccc(O)cc3)c(O)c3c2O[C@@H](c2ccc(O)cc2)[C@H](C/C=C/c2ccc(O)cc2)C3)cc1 (racemic)
[1]
  MIC: 13 µM (≈ 8.9 µg/mL)
[2]; [13]
  MIC: 6 µM (≈ 4.11 µg/mL)
[3]; [14]
  MIC: 13 µM (≈ 8.9 µg/mL)
[4]; [15]
  MIC: 13 µM (≈ 8.9 µg/mL)
[5]; [16]
  MIC: 13 µM (≈ 8.9 µg/mL)
[6]; [17]
  MIC: 6 µM (≈ 4.11 µg/mL)
[7]
  MIC: 3 µM (≈ 2.05 µg/mL)
[8]; Homo sapiens, WS1
  IC50: > 10 µM
[9]; [18]
  MIC: 6 µM (≈ 4.11 µg/mL)
[10]; [19]
  MIC: 6 µM (≈ 4.11 µg/mL)
[11]; [20]
  MIC: 13 µM (≈ 8.9 µg/mL)
[12]; [21]
  MIC: 13 µM (≈ 8.9 µg/mL)

## O=C(CCc1ccccc1)c1c(O)c2c(c3c1O[C@@H](c1ccc(O)cc1)[C@H](C/C=C/c1ccc(O)cc1)C3)O[C@@H](c1ccc(O)cc1)[C@H](O)C2 (racemic)
[1]
  MIC: 6 µM (≈ 4.02 µg/mL)
[2]; [13]
  MIC: 6 µM (≈ 4.02 µg/mL)
[3]; [14]
  MIC: 6 µM (≈ 4.02 µg/mL)
[4]; [15]
  MIC: 6 µM (≈ 4.02 µg/mL)
[5]; [16]
  MIC: 6 µM (≈ 4.02 µg/mL)
[6]; [17]
  MIC: 6 µM (≈ 4.02 µg/mL)
[7]
  MIC: 6 µM (≈ 4.02 µg/mL)
[8]; Homo sapiens, WS1
  IC50: > 10 µM
[9]; [18]
  MIC: 6 µM (≈ 4.02 µg/mL)
[10]; [19]
  MIC: 6 µM (≈ 4.02 µg/mL)
[11]; [20]
  MIC: 6 µM (≈ 4.02 µg/mL)
[12]; [21]
  MIC: 6 µM (≈ 4.02 µg/mL)

## O=C(CCc1ccccc1)c1c(O)c2c(c3c1OC(c1ccc(O)cc1)C(C/C=C/c1ccc(O)cc1)C3)OC(c1ccc(O)cc1)C(C/C=C/c1ccc(O)cc1)C2 (racemic; form 1)
[1]
  MIC: > 50 µM
[2]; [13]
  MIC: > 50 µM
[4]; [15]
  MIC: > 50 µM
[5]; [16]
  MIC: > 50 µM
[6]; [17]
  MIC: > 50 µM
[7]
  MIC: > 50 µM
[8]
  IC50: 2.3 µM
[9]; [18]
  MIC: > 50 µM
[10]; [19]
  MIC: > 50 µM
[11]; [20]
  MIC: > 50 µM
[12]; [21]
  MIC: > 50 µM

## O=C(CCc1ccccc1)c1c(O)c2c(c3c1OC(c1ccc(O)cc1)C(C/C=C/c1ccc(O)cc1)C3)OC(c1ccc(O)cc1)C(C/C=C/c1ccc(O)cc1)C2 (racemic; form 2)
[3]; [14]
  MIC: > 50 µM
[8]
  IC50: > 10 µM

## O=C(CCc1ccccc1)c1c(O)cc(O)c2c1OC(c1ccc(O)cc1)CC2 (single isomer, unassigned; (+))
[2]
  MIC: 13 µM (≈ 5.08 µg/mL)
[3]; [14]
  MIC: 6 µM (≈ 2.34 µg/mL)
[6]
  MIC: 25 µM (≈ 9.76 µg/mL)
[10]
  MIC: 13 µM (≈ 5.08 µg/mL)
[12]
  MIC: 13 µM (≈ 5.08 µg/mL)

## O=C(CCc1ccccc1)c1c(O)cc(O)c2c1OC(c1ccc(O)cc1)C(O)C2 (stereo in doubt; (+)-15)
[2]
  MIC: 25 µM (≈ 10.2 µg/mL)
[3]; [14]
  MIC: 25 µM (≈ 10.2 µg/mL)
[4]
  MIC: 25 µM (≈ 10.2 µg/mL)
[6]
  MIC: 25 µM (≈ 10.2 µg/mL)
[12]
  MIC: 25 µM (≈ 10.2 µg/mL)

## COc1ccc(CCC(=O)c2c(O)cc(O)c3c2OC(c2ccc(O)cc2)C(O)C3)cc1 (stereo in doubt; (+)-16)
[2]
  MIC: >50 µM
[3]; [14]
  MIC: 25 µM (≈ 10.9 µg/mL)
[5]
  MIC: >50 µM
[10]
  MIC: 50 µM (≈ 21.8 µg/mL)
[11]
  MIC: >50 µM
[12]
  MIC: 50 µM (≈ 21.8 µg/mL)

## O=C(CCc1ccccc1)c1c(O)cc2c(c1O)CC(O)C(c1ccc(O)cc1)O2 (stereo in doubt; (+)-17)
[3]; [14]
  MIC: 50 µM (≈ 20.3 µg/mL)
[5]
  MIC: >50 µM
[9]
  MIC: 50 µM (≈ 20.3 µg/mL)
[12]
  MIC: 50 µM (≈ 20.3 µg/mL)

## O=C(CCc1ccccc1)c1c(O)cc(O)c2c1OC(c1ccc(O)cc1)CC2 (stereo in doubt; (-)-12)
[2]
  MIC: 6 µM (≈ 2.34 µg/mL)
[4]; [15]
  MIC: 13 µM (≈ 5.08 µg/mL)
[5]; [16]
  MIC: 13 µM (≈ 5.08 µg/mL)
[6]; [17]
  MIC: 13 µM (≈ 5.08 µg/mL)
[7]
  MIC: 6 µM (≈ 2.34 µg/mL)
[8]; Homo sapiens, WS1
  IC50: > 10 µM
[9]; [18]
  MIC: 6 µM (≈ 2.34 µg/mL)
[10]
  MIC: 6 µM (≈ 2.34 µg/mL)
[11]; [20]
  MIC: 6 µM (≈ 2.34 µg/mL)
[12]
  MIC: 6 µM (≈ 2.34 µg/mL)

## O=C(CCc1ccccc1)c1c(O)cc(O)c2c1OC(c1ccc(O)cc1)C(O)C2 (stereo in doubt; (-)-15)
[1]
  MIC: 50 µM (≈ 20.3 µg/mL)
[2]; [13]
  MIC: 50 µM (≈ 20.3 µg/mL)
[4]; [15]
  MIC: 50 µM (≈ 20.3 µg/mL)
[5]; [16]
  MIC: 25 µM (≈ 10.2 µg/mL)
[6]; [17]
  MIC: 50 µM (≈ 20.3 µg/mL)
[7]
  MIC: 50 µM (≈ 20.3 µg/mL)
[8]; Homo sapiens, WS1
  IC50: > 10 µM
[9]; [18]
  MIC: 25 µM (≈ 10.2 µg/mL)
[10]; [19]
  MIC: 25 µM (≈ 10.2 µg/mL)
[11]; [20]
  MIC: 25 µM (≈ 10.2 µg/mL)
[12]; [21]
  MIC: 50 µM (≈ 20.3 µg/mL)

## COc1ccc(CCC(=O)c2c(O)cc(O)c3c2OC(c2ccc(O)cc2)C(O)C3)cc1 (stereo in doubt; (-)-16)
[2]; [13]
  MIC: 50 µM (≈ 21.8 µg/mL)
[4]; [15]
  MIC: 50 µM (≈ 21.8 µg/mL)
[5]; [16]
  MIC: 25 µM (≈ 10.9 µg/mL)
[6]; [17]
  MIC: 50 µM (≈ 21.8 µg/mL)
[7]
  MIC: 25 µM (≈ 10.9 µg/mL)
[8]; Homo sapiens, WS1
  IC50: > 10 µM
[9]; [18]
  MIC: 25 µM (≈ 10.9 µg/mL)
[10]; [19]
  MIC: 25 µM (≈ 10.9 µg/mL)
[11]
  MIC: 13 µM (≈ 5.67 µg/mL)
[12]; [21]
  MIC: > 50 µM

## GENTAMICIN
[2]
  MIC: 0.05 µM
[3]
  MIC: 0.03 µM
[4]
  MIC: 0.07 µM
[5]
  MIC: 0.07 µM
[6]
  MIC: 0.05 µM
[9]
  MIC: 0.07 µM
[10]
  MIC: 0.04 µM
[11]
  MIC: 0.08 µM
[12]
  MIC: 0.09 µM
